In the library only some 0.59% were active in any assay of this set; here they are far more common.
TRPML3 agonist: activates the human TRPML3 channel. Q8TDD5. 0.29% of 220,000 active. activation, % at 3 µM. HEK293 TRPML3-YFP, Fluo-8 calcium fluorescence; 100% = the carbachol control signal;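 active means activation above its plate's cutoff, the mean activation of the plate's test wells plus 3 SD, cut at about 12% in these data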;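 further: 0% = DMSO only wells and 100% = carbachol wells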
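Test system: TRPML3-YFP stable HEK293 cells. Doses: single point at 3 µM. Incubation: dye loading 1 h 37 °C then 30 min ambient, 125 s read. Signal: Fluo-8 calcium dye fluorescence, ex 470-495, em 515-575 nm. Measure: percent activation from peak-to-basal fluorescence ratio, scaled between DMSO and carbachol.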
V1R ag counter: activates human V1a receptor in oxytocin agonist counter-screen; 0.25% of 320,000 active; P37288; activation, % at 3 µM; CHO-V1R cells, Fluo-8 calcium fluorescence, agonist mode; 0% DMSO, 100% 3 nM vasopressin;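 active means activation above the mean activation of all tested compounds plus 3 SD, per screening run, cut at about 20% in these data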;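 further: signal is peak over basal fluorescence ratio across a 100 second FLIPR read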
OXTR agonist: activates the human oxytocin receptor; P30559; CHO-OTR cells, Fluo-8 calcium fluorescence; normalized: DMSO 0%, oxytocin 100%; activation, % at 3 µM; 0.32% of 320,000 active;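 active means activation above the mean of all tested compounds plus 3 SD, cutoff set per screening run, cut at about 20% in these data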;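 further: peak over basal fluorescence ratio from a 100 s FLIPR kinetic read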
Target sequence (P30559 whole entry, looked up): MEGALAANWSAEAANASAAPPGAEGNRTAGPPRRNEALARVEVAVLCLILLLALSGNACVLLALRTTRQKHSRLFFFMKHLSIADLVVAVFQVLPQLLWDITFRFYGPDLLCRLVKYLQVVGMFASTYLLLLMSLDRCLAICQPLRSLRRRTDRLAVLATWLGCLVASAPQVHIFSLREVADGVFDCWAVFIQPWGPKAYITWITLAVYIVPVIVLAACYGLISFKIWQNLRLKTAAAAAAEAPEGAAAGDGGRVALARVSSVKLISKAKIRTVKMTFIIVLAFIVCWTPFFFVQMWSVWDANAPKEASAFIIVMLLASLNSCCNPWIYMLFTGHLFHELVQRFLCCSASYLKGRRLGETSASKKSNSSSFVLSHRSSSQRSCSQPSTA
zfTRPN1 agonist: zebrafish TRPN1 (NompC) channel agonism | activation, % at 3 µM | 0.18% of 220,000 active | HEK293 zebrafish TRPN1-YFP, Fluo-8 calcium fluorescence; 100% = response to 87 µM carbachol;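 active means activation above its plate's cutoff, the mean activation of test wells on that plate plus 3 SD, cut at about 19% in these data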;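 further: 0% = DMSO alone and 100% = 87 µM carbachol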
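Material – zebrafish TRPN1-YFP in HEK293 cells · Doses – 3 µM single point · Schedule – dye 1 h 37 °C plus 30 min RT · Signal – Fluo-8 calcium fluorescence, excitation 470-495 nm, emission 515-575 nm · Read-out – % activation versus carbachol response · Control set – carbachol high, DMSO low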
OXTR potentiator: human OXTR potentiation; AID 2445; CHO-OTR cells, Fluo-8 calcium fluorescence, potentiator mode; 0% = oxytocin EC15, 100% = EC100; activation, % at 3 µM; 0.061% of 320,000 active;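 active means activation above that plate's cutoff, the mean activation of tested compounds plus 3 SD, cut at about 6.6% in these data, passing the limit was not always enough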;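 further: 100% uses oxytocin at 75 nM as the full agonist control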
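Material: CHO-OTR cells, human receptor; compound dosing: single dose, 3.0 µM nominal final compound concentration; schedule: 6 min compound pre-incubation at room temperature, 100 s kinetic read; measured by: kinetic Fluo-8 calcium fluorescence; read-out basis: % activation vs EC15 and EC100 oxytocin; controls: EC15 oxytocin alone as 0%, 75 nM oxytocin as 100%; replicates: singlicate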
V1R ag confirm: confirmation of human vasopressin V1a receptor agonists. shares compounds with V1R ag counter. CHO-V1R cells, Fluo-8 calcium fluorescence, agonist. activation, % at 3 µM. 20% of 180 active;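 active means average activation exceeds primary screen hit cutoff, cut at about 21% in these data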;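 further: peak over basal fluorescence ratio during a 100 s FLIPR read; 0% = DMSO only wells and 100% = 3 nM vasopressin wells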
OXTR counter: activates oxytocin receptor in V1a agonist counter-screen. shares compounds with V1R ag counter. CHO-OTR cells, Fluo-8 calcium fluorescence. activation, % at 3 µM. 10% of 180 active;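 active means mean activation over three repeats above the cutoff from the earlier oxytocin receptor agonist screen, cut at about 20% in these data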;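 further: peak over minimum fluorescence ratio within a 100 second FLIPR read; 0% = DMSO only wells and 100% = oxytocin high control wells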
Active calls of the source: *; x = no result given.

SMILES	TRPML3 agonist	V1R ag counter	OXTR agonist	zfTRPN1 agonist	OXTR potentiator	V1R ag confirm	OXTR counter
C#CCOCCOCCOCCNc1nc(N2CCN(C(=O)CCCCCCCCCCNC(=O)[C@@H](CCC(=O)O)n3cc(CCCCCN)nn3)CC2)nc(N2CCN(C(=O)CCCCCCCCCCNC(=O)[C@H](CCCCN)n3cc(C[C@@H](C)CC)nn3)CC2)n1	x	45*	7	x	-16	44*	9
CCOC(=O)c1csc(NC(=O)COc2ccc(Cl)cc2Cl)n1	2	22*	10	1	-8	5	10
O=C(c1ccc(NS(=O)(=O)c2ccc(F)cc2)cc1)N1CCCCC1	x	2	1	x	-13	x	x
CCOC(=O)N1CCN(S(=O)(=O)N2CCCC(C(=O)NCCc3ccc(OCC)c(OCC)c3)C2)CC1 (centres undefined)	x	0	-2	x	0	x	x
COC(=O)C1=NN(C(=O)c2ccc(C)cc2)C(O)(c2ccc(Cl)cc2)C1 (centres undefined)	0	33*	13	0	-6	6	18
CSc1nnc(N2C(=O)C(O)=C(C(=O)c3ccco3)C2c2ccc(F)cc2)s1 (centres undefined)	x	33*	19	x	-5	7	6
CN(C)S(=O)(=O)c1ccc(N2CCCC2)c(C(=O)Nc2ccc(F)cc2F)c1	x	2	0	x	-10	x	x
O=C(Cn1c(=O)[nH]c2sc3c(c2c1=O)CCCC3)NCC1CCCO1 (centres undefined)	x	0	0	x	-5	x	x
COc1ccccc1NS(=O)(=O)c1ccc(C(=O)N2CCCC(C(F)(F)F)C2)cc1 (centres undefined)	x	6	5	x	-12	x	x
CCOC(=O)C(CC(=O)O)=C(c1ccccc1)c1ccccc1	x	21*	0	x	-14	0	0
CCCCCCCCCCCCOC(=O)C[N+](C)(C)C	1	26*	4	-1	-7	0	-1
CCOc1ccc2ccccc2c1C1NC(=O)N(C)C(C)=C1C(=O)OCCOC (centres undefined)	x	0	1	x	4	x	x
CC1CCN(CCCNC(=O)C2CCC(CNS(=O)(=O)c3ccccc3)CC2)CC1 (centres undefined)	x	0	0	x	-7	x	x
O=C(Cc1c(F)cccc1Cl)Nc1nc2ccccc2s1	0	22*	1	0	-20	2	-1
COc1cccc(/C=N/Nc2nc(Nc3ccccc3)nc(-n3nc(C)cc3C)n2)c1O	1	21*	15	3	-21	6	1
Cn1c2ccccc2c(=O)c2c(=O)n(C3CCCCC3)c(-c3cccs3)nc21	0	21*	19	-1	-7	51*	33*
CCN(CC(=O)NCCc1ccc(S(N)(=O)=O)cc1)Cc1ccccc1	x	2	0	x	-5	x	x
CCSc1nnc(N2C(=O)C(O)=C(C(=O)c3ccco3)C2c2cccc(OC)c2)s1 (centres undefined)	x	31*	5	x	-5	3	3
C#CCNC(=O)c1ccc(OCc2ccccc2)cc1Cl	-1	0	0	-2	3	x	x
Cc1cc(Cl)ccc1OCC(=O)NNC(=O)c1cccnc1	x	0	1	x	-1	x	x
COCc1nnc(SCC(=O)Nc2cccc(Cl)c2C)n1-c1ccccc1	0	0	2	-1	-7	x	x
CCc1ccc(N=Nc2ccc(O)c3[nH]cnc23)cc1	x	23*	14	x	-8	26*	16
Cc1ccc2[nH]c(C(=O)N/N=C/c3ccccc3O)c(C)c2c1	x	22*	5	x	-16	1	0
CSCC[C@H](NC(=O)c1cccc(S(=O)(=O)N2CCCCC2)c1)c1nc2ccccc2[nH]1	x	-1	-1	x	-6	x	x
COc1ccc(/C=C\C(=O)O[C@@H]2C(O)C(O[C@@H]3OC(C)[C@H](O[C@@H]4OCC(O[C@H]5O[C@H](CO)[C@@H](O)C(O)C5O)C(O)C4O)C(O)C3O)[C@H](OC(=O)[C@]34CCC(C)(C)C[C@@H]3C3=CCC5[C@@]6(C)CC(O)C(O[C@@H]7OC(CO)C(O)[C@H](O)[C@H]7O)[C@@](C)(C(=O)O)C6CC[C@@]5(C)[C@]3(CO)CC4)O[C@H]2C)cc1 (some centres undefined)	x	73*	6	x	-7	79*	44*
SMILES	TRPML3 agonist	V1R ag counter	OXTR agonist	zfTRPN1 agonist	OXTR potentiator	V1R ag confirm	OXTR counter
Cc1ccc(NC(=O)CCS(=O)(=O)c2cccc3nonc23)c(Br)c1	x	1	0	x	-2	x	x
CCOc1ccc(N(C)C(=O)CCc2nnc3ccc(NCc4ccco4)nn23)cc1	x	0	-1	x	-2	x	x
CNC(=O)c1c(NC(=O)CS(=O)(=O)c2ccccc2)sc(C)c1C	x	-1	0	x	-7	x	x
CC(CC(=O)N1CCN(c2cccc(Cl)c2)CC1)S(=O)(=O)c1ccc2c(c1)NC(=O)CO2 (centres undefined)	x	21*	17	x	-13	7	5
CNC(=O)c1[nH]cnc1C(=O)Nc1ccccn1	0	43*	3	2	-1	1	0
CC1CC(C)CN(S(=O)(=O)c2ccc(C(=O)NNC(=O)c3ccccc3F)cc2)C1 (centres undefined)	x	1	1	x	-4	x	x
O=C(Nc1cc(Cl)ccc1-n1cncn1)c1cccc(S(=O)(=O)N2CCOCC2)c1	x	1	1	x	-3	x	x
CCCCc1ncc(CN2CCC(CC3CCCCO3)(C(=O)OCC)CC2)[nH]1 (centres undefined)	0	0	-1	-1	-11	x	x
CCOC(=O)c1nc(C)n(-c2ccc([N+](=O)[O-])cc2)n1	1	1	0	0	-3	x	x
CCCNS(=O)(=O)c1ccc(Oc2ncc(C(F)(F)F)cc2Cl)cc1	2	23*	17	2	-23	14	16
CCC(C)C(NC(=O)OCc1ccccc1)C(=O)NC(Cc1ccc(O)cc1)C(=O)OC (centres undefined)	2	27*	17	8	-26	4	18
Oc1ccc(Br)cc1C=Nc1ccc2c3c(cccc13)CC2	3	24*	12	8	-8	0	-1
C=CCn1c(C)c(/C=C/c2cc[n+](C)cc2)c2ccccc21	x	25*	7	x	-15	6	10
O=C(OCCN1C(=O)c2cccc3c(N4CCOCC4)ccc(c23)C1=O)c1ccccc1Cl	2	26*	12	7	-11	30*	42*
ONC(=Nc1ccccc1Cl)c1ccccc1Cl	1	20*	3	1	-10	1	2
CC(C)OC(=O)C1Cc2ccccc2CN1S(=O)(=O)c1cccs1 (centres undefined)	x	0	-2	x	0	x	x
Cc1noc(C(F)(F)F)c1C(=O)NNC(=O)c1cccc(C(F)(F)F)c1	1	20*	-1	0	-3	1	0
Cc1ccc(Cc2cnc(NC(=O)c3ccco3)s2)cc1	0	1	-1	-1	-6	x	x
COc1ccc(C2C(C(=O)c3ccco3)=C(O)C(=O)N2c2nnc(C)s2)cc1 (centres undefined)	1	4	3	3	3	x	x

High-throughput results (PubChem BioAssay)
